IDH1 mut inh: blocks human IDH1 R132H reductase activity | O75874 | 0.18% of 70,000 active | diaphorase/resazurin fluorescence, 60 min | inhibition, % at 10 µM; in the data active = inhibition above about 34%; inconclusive = no clear call, values can overlap the other calls; inactive = below about 11%
Target sequence (O75874 whole entry R132H): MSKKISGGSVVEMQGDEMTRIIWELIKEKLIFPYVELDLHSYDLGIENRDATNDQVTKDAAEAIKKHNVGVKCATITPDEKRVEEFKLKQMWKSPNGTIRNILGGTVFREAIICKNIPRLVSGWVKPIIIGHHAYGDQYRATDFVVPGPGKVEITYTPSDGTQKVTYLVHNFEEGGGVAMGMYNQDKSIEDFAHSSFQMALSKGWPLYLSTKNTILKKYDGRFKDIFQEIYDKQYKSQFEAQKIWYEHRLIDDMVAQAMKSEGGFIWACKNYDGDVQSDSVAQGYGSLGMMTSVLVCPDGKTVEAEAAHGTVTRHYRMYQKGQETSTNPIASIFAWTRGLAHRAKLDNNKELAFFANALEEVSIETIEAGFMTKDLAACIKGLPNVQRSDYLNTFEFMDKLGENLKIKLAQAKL
KDM4C inh: KDM4C (human) demethylase inhibition; Q9H3R0; GST-KDM4C 2-372, H3K9me3 peptide, LANCE TR-FRET; inhibition, % at 12.5 µM; 0.15% of 96,000 active; AID 720574;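 active = mean replicate inhibition above about 25%, with at least 55% of replicates also reaching it, limit read from the data, passing the limit was not always enough; inconclusive = only one of those two conditions met; inactive = neither condition met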
Target sequence (Q9H3R0 2-372 limits assumed): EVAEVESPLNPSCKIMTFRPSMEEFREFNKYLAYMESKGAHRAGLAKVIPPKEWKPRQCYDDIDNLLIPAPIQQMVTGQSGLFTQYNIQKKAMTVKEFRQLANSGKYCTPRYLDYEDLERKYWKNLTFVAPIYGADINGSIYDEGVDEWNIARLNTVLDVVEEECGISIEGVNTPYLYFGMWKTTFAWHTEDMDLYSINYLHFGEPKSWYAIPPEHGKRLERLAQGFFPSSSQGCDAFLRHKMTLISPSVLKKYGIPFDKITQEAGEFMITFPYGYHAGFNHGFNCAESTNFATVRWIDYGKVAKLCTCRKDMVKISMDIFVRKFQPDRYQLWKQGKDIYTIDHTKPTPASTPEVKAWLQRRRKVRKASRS
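System: N-terminal GST-fused human GASC-1 (KDM4C) fragment, residues 2-372 / Amount: 10 nM GST-KDM4C in enzyme reaction / Also added: H3K9me3 peptide with Fe(II)/2OG / Times: 30 min demethylation and 1 h detection at room temperature / Signal: LANCE TR-FRET / Read-out basis: Fall in 671/618 emission ratio as inhibition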
T cruzi growth-1: T. cruzi proliferation inhibition; 5.9% of 77,000 active; AID 624255; T. cruzi beta-gal in NIH3T3, GalScreen luminescence, 90 h; inhibition, % at 8.34 µM;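 active = mean inhibition above about 93%, with at least 55% of replicates each passing it, limit read from the data, passing the limit was not always enough; inconclusive = only one of those two conditions holds; inactive = neither condition holds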
T cruzi growth-2: inhibitors of T. cruzi proliferation. shares compounds with T cruzi growth-1. T. cruzi beta-gal in NIH3T3, GalScreen luminescence, 90 h. inhibition, % at 8.35 µM. 72% of 5,600 active. AID 651739;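 active = mean replicate inhibition above about 95% and at least 55% of replicates individually reaching it, limit read from the data; inconclusive = only one of the two criteria is met; inactive = neither criterion is met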
T cruzi growth-3: blocks T. cruzi growth in NIH3T3 host cells | inhibition, % at 2.09 µM | T. cruzi beta-gal in NIH3T3, GalScreen luminescence, 90 h | shares compounds with T cruzi growth-1 | 21% of 5,600 active;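 active = mean inhibition above about 95%, with at least 55% of replicates also reaching it, limit read from the data; inconclusive = meets just one of the two conditions; inactive = meets neither condition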
3T3 cytotox: kills mouse NIH/3T3 fibroblasts; shares compounds with T cruzi growth-1; NIH/3T3 viability, CellTiter-Glo ATP luminescence, 90 h; cytotoxicity (signal decrease), % at 8.35 µM; 14% of 5,600 active;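 active = mean signal decrease across replicates above about 35% based on untreated-well scatter, with enough replicates individually passing, limit read from the data; inconclusive = no rule stated though some were filed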
3T3 cytotox 2: cytotoxicity in mouse NIH/3T3 fibroblasts; shares compounds with T cruzi growth-1; NIH/3T3 viability, CellTiter-Glo ATP luminescence, 90 h; inhibition, % at 24.9 µM; 56% of 5,600 active;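 active = mean loss of cell viability signal at or above a set limit, and enough replicates individually reaching it; inconclusive = meets only the mean limit or only the replicate share; inactive = meets neither condition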
Of the large screens only hits and unclear results are named; the others gave an inactive call (follow-up assays come after a bar, where shown). The full list was thinned out, with hits kept by preference.

C[C@@H]1CN([C@H](C)CO)C(=O)c2cc(C#Cc3ccc(F)cc3)cnc2O[C@H]1CN(C)C(=O)Nc1ccc(F)cc1	none
COc1ccc(C#Cc2ccc3c(c2)O[C@@H](CN(C)S(=O)(=O)c2ccccc2F)[C@@H](C)CN([C@H](C)CO)S3(=O)=O)cc1	none (no result: T cruzi growth-1)
COc1ccc(NC(=O)Nc2cccc3c2O[C@H](CN(C)Cc2ccc(Cl)c(Cl)c2)[C@H](C)CN([C@H](C)CO)C3=O)cc1	none (no result: IDH1 mut inh)
COC(=O)[C@@H]1[C@@H](CO)[C@@H]2Cn3c(ccc(C4=CCCCC4)c3=O)[C@@H]2N1CCC(F)(F)F	none (no result: IDH1 mut inh)
C[C@@H]1CN([C@H](C)CO)C(=O)c2cccc(NC(=O)Nc3ccc(C(F)(F)F)cc3)c2O[C@H]1CN(C)Cc1ccc(Oc2ccccc2)cc1	T cruzi growth-1 121 | T cruzi growth-2 inconclusive | T cruzi growth-3 inactive | 3T3 cytotox inactive | 3T3 cytotox 2 104
C[C@@H]1CN([C@@H](C)CO)C(=O)c2cc(NC(=O)C3CCCCC3)ccc2O[C@@H](C)CCCCO[C@H]1CN(C)C(=O)Nc1cccc2ccccc12	none
O=C(Nc1sc2c(c1C(=O)NCc1cccnc1)CCCCC2)c1ccccc1	none (no result: KDM4C inh, T cruzi growth-1)
CC(C)CC#Cc1ccc2c(c1)O[C@@H](CN(C)S(=O)(=O)c1cccc(F)c1)[C@@H](C)CN([C@@H](C)CO)S2(=O)=O	T cruzi growth-1 120.9 (no result: KDM4C inh) | T cruzi growth-2 inactive | T cruzi growth-3 112.1 | 3T3 cytotox inactive | 3T3 cytotox 2 105.0
C[C@H](CO)N1C[C@H](C)[C@@H](CN(C)C)Oc2cc(C#Cc3ccc(F)cc3)ccc2S1(=O)=O	none
COc1cc(C2c3c(cc(OC)c(O)c3O)CC(CO)C2CO[C@@H]2O[C@H](C(=O)O)[C@@H](O)[C@H](O)[C@H]2O)cc(OC)c1O (some centres undefined)	none (no result: KDM4C inh, T cruzi growth-1)
COc1cccc(NC(=O)N(C)C[C@@H]2Oc3cc(C#Cc4ccncc4)ccc3S(=O)(=O)N([C@H](C)CO)C[C@H]2C)c1	none (no result: IDH1 mut inh)
COC(=O)CCCCCCC(=O)N/N=C/c1ccco1	none (no result: KDM4C inh, T cruzi growth-1)
CC(C)CC#Cc1ccc2c(c1)O[C@@H](CN(C)C(=O)c1ccncc1)[C@@H](C)CN([C@H](C)CO)S2(=O)=O	T cruzi growth-1 104 | T cruzi growth-2 107 | T cruzi growth-3 inactive | 3T3 cytotox inactive | 3T3 cytotox 2 71
CC(C)NC(=O)N1CC[C@@H]2[C@H]1c1cc(-c3ccc(F)cc3)ccc1N(C)[C@@H]2CO	T cruzi growth-1 108 (no result: IDH1 mut inh) | T cruzi growth-2 111 | T cruzi growth-3 inactive | 3T3 cytotox inactive | 3T3 cytotox 2 inactive
Cc1ccc(S(=O)(=O)Nc2cccc3c2O[C@@H](CN(C)Cc2ccc(C(F)(F)F)cc2)[C@@H](C)CN([C@H](C)CO)C3=O)cc1	T cruzi growth-1 102.3 | T cruzi growth-2 108.6 | T cruzi growth-3 inactive | 3T3 cytotox inactive | 3T3 cytotox 2 87.0
C[C@@H]1CN([C@@H](C)CO)C(=O)c2cc(NC(=O)Cc3ccccc3)ccc2O[C@H]1CN(C)Cc1ccc(C(F)(F)F)cc1	T cruzi growth-1 inconclusive | T cruzi growth-2 100.6 | T cruzi growth-3 inactive | 3T3 cytotox inactive | 3T3 cytotox 2 59.9
C[C@H](CO)N1C[C@H](C)[C@H](CN(C)C(=O)Nc2ccc(F)cc2)Oc2ncc(C#Cc3ccccc3)cc2C1=O	T cruzi growth-1 110 (no result: IDH1 mut inh) | T cruzi growth-2 inactive | T cruzi growth-3 inactive | 3T3 cytotox 57 | 3T3 cytotox 2 103
CC(Oc1ccc(Br)cc1)C(=O)NCCN1CCOCC1 (centres undefined)	none (no result: KDM4C inh, T cruzi growth-1)
CC(C)=CCC[C@H](C)C/C=N/NC(=O)CCCCCCC(=O)NO	none (no result: KDM4C inh, T cruzi growth-1)
CCC[C@H]1CC2=C(C[C@@H](CC)CC3=C1C(=O)OC3=O)C(=O)OC2=O	none (no result: KDM4C inh, T cruzi growth-1)
Cc1c(Cl)cccc1NC(=O)CN(c1ccc2c(c1)OCCO2)S(C)(=O)=O	none (no result: KDM4C inh, T cruzi growth-1)
C[C@@H]1CN([C@H](C)CO)S(=O)(=O)c2ccc(C#CC3(O)CCCC3)cc2O[C@H]1CN(C)C(=O)Nc1ccccc1	none
CN(C)C(=O)c1ccc(-c2ccc([C@H]3[C@@H](C#N)N(C(=O)C4CCCCC4)[C@H]3CO)cc2)cc1	T cruzi growth-1 inconclusive (no result: IDH1 mut inh) | T cruzi growth-2 inactive | T cruzi growth-3 inactive | 3T3 cytotox inactive | 3T3 cytotox 2 27
C[C@H]1CN([C@@H](C)CO)C(=O)c2cc(NC(=O)Cc3ccccc3)ccc2O[C@@H]1CN(C)Cc1ccc(Cl)c(Cl)c1	none
COc1ccc(S(=O)(=O)Nc2cccc3c2O[C@H](CN(C)Cc2ccc(C(=O)O)cc2)[C@@H](C)CN([C@H](C)CO)C3=O)cc1	none
CSc1ccccc1C(=O)Nc1ccccc1C(=O)NCc1ccco1	none (no result: KDM4C inh, T cruzi growth-1)
OC[C@@H]1[C@@H](c2ccc(C#Cc3ccccc3)cc2)[C@@H]2CN(CC3CCOCC3)CCCCN12	T cruzi growth-1 inconclusive (no result: IDH1 mut inh) | T cruzi growth-2 105 | T cruzi growth-3 inactive | 3T3 cytotox 52 | 3T3 cytotox 2 105
C[C@H](CO)N1C[C@H](C)[C@H](CN(C)C(=O)c2ccc3c(c2)OCO3)Oc2cc(-c3ccncc3)ccc2S1(=O)=O	T cruzi growth-1 104 | T cruzi growth-2 inactive | T cruzi growth-3 inactive | 3T3 cytotox inactive | 3T3 cytotox 2 28
Cc1nnc(SCc2nc(-c3ccc(Br)cc3)no2)n1-c1ccccc1	none (no result: KDM4C inh, T cruzi growth-1)
COc1ccc(Cl)cc1N1CCN(CCCNC(=S)Nc2ccc(Cl)cc2C)CC1	none (no result: KDM4C inh, T cruzi growth-1)
COc1ccccc1-c1ccc2c(c1)O[C@@H](CN(C)C)[C@@H](C)CN([C@@H](C)CO)S2(=O)=O	none
Cc1ccccc1S(=O)(=O)N1CCCCN2[C@@H](CO)[C@H](c3ccc(C#CCN(C)C)cc3)[C@@H]2C1	none (no result: IDH1 mut inh)
C[C@@H]1CN([C@@H](C)CO)C(=O)c2cc(NC(=O)Nc3ccc(F)cc3)ccc2O[C@@H](C)CCCCO[C@@H]1CN(C)Cc1ccc2c(c1)OCO2	none (no result: IDH1 mut inh)
COc1cccc(-c2ccc([C@@H]3[C@@H](CO)N4CCCCN(C(=O)NC(C)C)C[C@H]34)cc2)c1	none (no result: IDH1 mut inh)
Cn1c(SCC(=O)Nc2ccc(Br)c(Cl)c2)nnc1-c1ccco1	none (no result: KDM4C inh, T cruzi growth-1)
C[C@H]1CN([C@@H](C)CO)C(=O)c2cc(NC(=O)Nc3ccc(C(F)(F)F)cc3)ccc2O[C@H]1CN(C)Cc1ccc(-c2ccccc2)cc1	T cruzi growth-1 118.1 | T cruzi growth-2 106.4 | T cruzi growth-3 inconclusive | 3T3 cytotox inactive | 3T3 cytotox 2 103.9
C[C@@H]1CN([C@@H](C)CO)C(=O)Cc2cc(NS(=O)(=O)c3ccc(F)cc3)ccc2O[C@@H]1CN(C)Cc1ccccc1	none (no result: IDH1 mut inh)
